Data set [1] is described as follows: Induction of osteoblast differentiation in Sprague-Dawley rat calvarial osteoblasts assessed as alkaline phosphatase activity at 100 pM after 48 hrs using PNPP as substrate by spectrophotometric method relative to control. It counts as functional. In a few lines: (§1)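 Calvarial osteoblasts at 2 × 10³ cells/well. Treated 48 h with varied concentrations in differentiation medium (5% charcoal-treated FBS, 10 mM β-glycerophosphate, 50 µg·mL⁻¹ ascorbic acid). Total ALP read with PNPP substrate at 405 nm. Cell-free wells check for compound interference with substrate or absorbance.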

Data set [2] can be described thus: Induction of osteoblast differentiation in Sprague-Dawley rat calvarial osteoblasts assessed as alkaline phosphatase activity after 48 hrs using PNPP as substrate by spectrophotometric method. In kind it is functional, cell-based. The note with it: Rattus norvegicus, Sprague-Dawley, Calvarial osteoblast, 48 h; read-out: EC50. In a few lines:
as §1

Data set [3] deals with Calvarial osteoblast. Kind of data set: Cytotoxicity against Sprague-Dawley rat calvarial osteoblasts assessed as reduction in cell viability at 0.000001 to 1 uM after 48 hrs by MTT assay. In kind it is cell-based. In a few lines: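 Osteoblasts came from pooled calvaria of 1-2-day-old Sprague-Dawley pups, isolated by sequential dispase/collagenase digestion. Cells were exposed to compound at 1 pM to 1 µM for 48 h, and viability was measured by MTT.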
Background: Tetrazolium assays rely on reduction of a dye to a coloured formazan, in cell work by metabolically active cells.

The subject of data set [4] is Calvarial osteoblast. In words: Osteogenic activity in Sprague-Dawley rat calvarial osteoblasts assessed as mineralized nodule formation at 100 pM after 21 days by alizarin red-S staining based colorimetric method. In kind it is functional. Summed up: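 Osteoblasts at 10,000–15,000 cells/cm² in duplicate plates, 21 days in differentiation medium, medium changed every 48 h. Cells fixed in 4% PFA, stained with alizarin red-S (40 mM, pH 4.5, 30 min) and photographed. Stain extracted with 10% acetic acid, pH brought to 4.5 with ammonium hydroxide, read at 405 nm, normalized to cell number.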

A short description of data set [5]: Increase in OCN mRNA expression in Sprague-Dawley rat calvarial osteoblasts at 100 pM by RT-PCR method relative to control. It counts as functional, Calvarial osteoblast. Summed up: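 Primary calvarial osteoblasts were lysed in TRIzol after treatment, and total RNA was extracted. Transcripts were quantified by real-time PCR using the comparative CT (ΔΔCT) method.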

Data set [6] relates to Calvarial osteoblast. In words: Increase in Runx2 protein expression in Sprague-Dawley rat calvarial osteoblasts at 100 pM after 48 hrs by Western blot analysis. In kind it is functional, cell-based. In a few lines: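 Rat calvarial osteoblasts (pooled 1–2-day pups, collagenase/dispase digests) at 60–70% confluence treated 48 h. Whole-cell lysates immunoblotted with primary antibody overnight at 4 °C, then HRP secondary, with ECL detection. Densitometry gives fold change normalized to β-actin versus untreated cells. Mean ± SEM of three independent experiments.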

The test system of data set [7] is Calvarial osteoblast. Kind of data set: Antioxidant activity in Sprague-Dawley rat calvarial osteoblasts assessed as inhibition of TNFalpha-induced intracellular ROS production at 100 pM after 24 hrs by DCFH-DA staining based fluorescence assay. In kind it is functional, cell-based. Summed up: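 Primary rat calvarial osteoblasts were treated 24 h, then washed twice with serum-free medium. DCFH-DA (10 µg·mL⁻¹) was added in medium with 2% serum, followed by 30 min in the dark. Fluorescence was read at Ex 485/Em 535 nm.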

Data set [8] can be described thus: Antioxidant activity assessed as DPPH radical scavenging activity at 3.9 ug/ml after 30 mins by spectrophotometric method relative to control. In kind it is functional. Summed up: (§2)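 The compound was serially diluted from 1000 to 1.95 µg·ml⁻¹ and mixed 1:1 with DPPH in methanol. After 30 min at room temperature, absorbance was read at 517 nm. Scavenging (%) = [(Abc − Abs)/Abc] × 100, where Abc is DPPH without compound.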
A general note: Loss of DPPH colour is used to gauge radical scavenging.

Data set [9] is described as follows: Antioxidant activity assessed as DPPH radical scavenging activity after 30 mins by spectrophotometric method. In kind it is functional. Summed up: as §2
Data set [10] deals with Rattus norvegicus. Kind of data set: Antiosteoporotic activity in Sprague-Dawley rat model of OVX-induced bone loss assessed as protection against microarchitectural deterioration by measuring trabecular number at 1 mg/kg, po via gavage for 12 weeks by microcomputed tomographic analysis (reference value: 0.56 +/- 0.06 /millimeter). In kind it is functional. In a few lines:
(§3)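 Adult female Sprague-Dawley rats were ovariectomized and left 12 weeks to become osteopenic. They then received 12 weeks of once-daily oral gavage (1% gum acacia vehicle) or subcutaneous estradiol, five days a week. Femurs were collected at sacrifice and scanned by micro-CT for BMD and trabecular microarchitecture. Ten rats per group; mean ± SEM.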

The subject of data set [11] is Rattus norvegicus. Kind of data set: Antiosteoporotic activity in Sprague-Dawley rat model of OVX-induced bone loss assessed as protection against microarchitectural deterioration by measuring trabecular separation at 5 mg/kg, po via gavage for 12 weeks by microcomputed tomographic analysis (reference value: 1.31 +/- 0.06 millimeter). It counts as functional. In a few lines: as §3

The test system of data set [12] is Rattus norvegicus. Kind of data set: Antiosteoporotic activity in Sprague-Dawley rat model of OVX-induced bone loss assessed as bone formation rate at 1 mg/kg, po via gavage for 12 weeks by microcomputed tomographic analysis (reference value: 0.171 +/- 0.005 um3/um2/day). It counts as functional. In a few lines:
(§4)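 Female Sprague-Dawley rats, 10-12 weeks old, ten per group, were ovariectomized and left 12 weeks for osteopenia. They were then dosed once daily by oral gavage for 12 weeks in 1% gum acacia vehicle. The estradiol arm received 100 µg·kg⁻¹ subcutaneously five days a week. Tetracycline and calcein were given intraperitoneally at 20 mg·kg⁻¹ each. Femur cross-sections (50 µm) were imaged by fluorescence microscopy for MAR and BFR.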

The subject of data set [13] is Rattus norvegicus. Kind of data set: Antiosteoporotic activity in Sprague-Dawley rat model of OVX-induced bone loss assessed as increase in femoral bone strength by measuring stiffness at 1 mg/kg, po via gavage for 12 weeks by 3 point bending test (reference value: 122.07 +/- 12.18 N/mm). In kind it is functional.
The test system of data set [14] is Rattus norvegicus. In words: Antiosteoporotic activity in Sprague-Dawley rat model of OVX-induced bone loss assessed as mineral apposition rate at 5 mg/kg, po via gavage for 12 weeks by microcomputed tomographic analysis (reference value: 0.169 +/- 0.004 umeter/day). In kind it is functional. In a few lines:
as §4

The test system of data set [15] is Rattus norvegicus. Kind of data set: Upregulation of type-1 collagen mRNA expression in femur bone of Sprague-Dawley rat model of OVX-induced bone loss at 1 to 5 mg/kg, po via gavage for 12 weeks by qPCR analysis. In kind it is functional, organism-based. In a few lines:
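Ovariectomized female SD rats, osteopenic after 12 weeks, dosed orally once daily for 12 weeks (1.0 or 5.0 mg·kg⁻¹·day⁻¹, 1% gum acacia vehicle); sham and OVX vehicle groups included. Femurs collected at sacrifice for qRT-PCR, analysed by the ΔΔCT method.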
For orientation: In qPCR the cycle at which signal appears reflects the starting amount.

The nature of data set [16]: Hepatotoxicity in Sprague-Dawley rat model of OVX-induced bone loss assessed as morphological changes in liver at 1 to 5 mg/kg, po via gavage for 12 weeks by hematoxylin and eosin staining based assay. In kind it is toxicity, organism-based. Conditions: in vivo, 2016 h. In a few lines:
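Liver samples from ovariectomized rats after 12 weeks of treatment were dehydrated in isopropanol, cleared in xylene and paraffin-embedded. Transverse 5 µm sections were stained with hematoxylin and eosin and imaged.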

Data set [17] in a line: Toxicity in Sprague-Dawley rat model of OVX-induced bone loss assessed as total uterine area at 1 mg/kg, po via gavage for 12 weeks (reference value: 0.11 +/- 0.003 mm2). The note with it: in vivo, 2016 h. In kind it is organism-based.
The nature of data set [18]: Toxicity in Sprague-Dawley rat model of OVX-induced bone loss assessed as luminal epithelial height at 1 mg/kg, po via gavage for 12 weeks (reference value: 27.29 +/- 0.96 umeter). In kind it is organism-based. The note with it: in vivo, 2016 h.
Data set [19] can be described thus: Toxicity in Sprague-Dawley rat model of OVX-induced bone loss assessed as luminal area at 5 mg/kg, po via gavage for 12 weeks (reference value: 0.01 +/- 0.0004 mm2). It counts as organism-based. Conditions: in vivo, 2016 h.

Here are results for one molecule from ChEMBL document CHEMBL4325822, “Discovery of a tetrazolyl β-carboline with in vitro and in vivo osteoprotective activity under estrogen-deficient conditions” (Medchemcomm, 2018).

Calls of active or inactive are those of the source. The rule behind the calls is not given here.

The term Emax denotes the greatest response seen or fitted, relative to the assay's reference. In general, EC50 refers to the concentration giving half of the maximal effect. Consider `CCOC(=O)c1cc2c([nH]c3ccccc32)c(C(c2nnnn2C(C)(C)C)N2CCN(C)CC2)n1` (centres undefined), for which, in data set [1], the Emax at 0.0001 µM is 89%. For the same molecule, in [2], the EC50 came out at 900 nM. Further, the Activity entry is “Non-Toxic” in data set [3]; 70% in data set [4]; 3.82% in data set [8]; “Dose-dependent effect” in data set [9]; 1.34 /millimeter in data set [10]; 0.87 mm in [11]. The Activity in data set [12] is 1.032 um3/um2/day; in data set [13], 151.3 N/mm; in [14] it was 0.92 micrometer/day; in data set [16], “Non-Toxic”; in [17], 0.14 mm2; in data set [18] it was 3.7 um. The Activity in data set [19] stood at 0.012 mm2. The “fold change (FC)” value in data set [5] is recorded as 1.8 - 4.6. The result in data set [6] and in data set [15] was Active. For the same molecule, the inhibition entry in [7] is “Active”.
